Experimental data published in ChEMBL document CHEMBL1140375, “Selective inhibitors of the serine protease plasmin: probing the S3 and S3' subsites using a combinatorial library” (J Med Chem, 2005).
Starred links: 1 amine or outer side, 2 acyl side, 3 side chain; linkers in the order of their positions; H or OH if unused. Non-standard residues stand in square brackets, D forms with d. Residues, ends and D or L forms follow the SMILES beside them. *: point of attachment. Gly(2S-L-tryptophyl) = N[C@H](C(=O)O)C(=O)[C@@H](N)Cc1c[nH]c2ccccc12; X1 = O=C1[C@@H](CCC(=O)[*:2])CCC[C@H]1N[*:1]; Cbz = O=C(OCc1ccccc1)*

Assays:
Plasminogen = Plasminogen (Homo sapiens, UniProt P00747); assay: Inhibitory concentration against plasmin
How it was run: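 Plasmin is cleaving D-Val-Leu-Lys-pNA, kept constant at its measured KM (167 μM). Reactions were run at 25 °C in 50 mM sodium phosphate buffer, pH 7.4, containing 10% DMSO final. Initial velocity was read as p-nitroaniline release at 405 nm between 30 and 120 s post-mixing. IC50 was determined from inhibited versus uninhibited rates.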

Prothrombin = Prothrombin (Homo sapiens, UniProt P00734); assay: Inhibitory concentration against thrombin
How it was run: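 Thrombin is tested against chromogenic D-Phe-Pip-Arg-pNA at its KM, measured as 45 μM. Conditions were 50 mM sodium phosphate (pH 7.4), 10% DMSO final, 25 °C. p-Nitroaniline formation was followed at 405 nm from 30 to 120 s after mixing to give initial rates, from which IC50 was obtained.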

Serine protease 1 = Serine protease 1 (Homo sapiens, UniProt P07477); assay: Inhibitory concentration against trypsin
How it was run: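 For trypsin, the substrate was D-Phe-Pip-Arg-pNA at its KM of 122 μM. Assays were run at 25 °C in 50 mM sodium phosphate pH 7.4 with 10% DMSO final. Initial rates came from the 405 nm p-nitroaniline signal over 30–120 s after mixing. IC50 values came from comparing rates with and without inhibitor.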

Plasma kallikrein = Plasma kallikrein (Homo sapiens, UniProt P03952); assay: Inhibitory concentration against kallikrein
Chain of Plasma kallikrein (P03952 20-390 limits assumed): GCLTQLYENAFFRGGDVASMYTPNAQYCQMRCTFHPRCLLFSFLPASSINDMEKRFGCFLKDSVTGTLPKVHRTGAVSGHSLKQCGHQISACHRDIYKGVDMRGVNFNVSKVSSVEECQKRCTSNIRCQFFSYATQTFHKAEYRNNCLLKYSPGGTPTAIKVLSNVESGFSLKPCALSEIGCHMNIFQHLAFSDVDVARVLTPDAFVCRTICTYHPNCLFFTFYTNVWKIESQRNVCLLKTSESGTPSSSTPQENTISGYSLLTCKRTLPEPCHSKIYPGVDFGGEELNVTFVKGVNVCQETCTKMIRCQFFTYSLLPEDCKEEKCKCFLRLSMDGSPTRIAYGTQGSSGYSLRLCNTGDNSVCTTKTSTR
Chain of Plasma kallikrein (P03952 391-638 limits assumed): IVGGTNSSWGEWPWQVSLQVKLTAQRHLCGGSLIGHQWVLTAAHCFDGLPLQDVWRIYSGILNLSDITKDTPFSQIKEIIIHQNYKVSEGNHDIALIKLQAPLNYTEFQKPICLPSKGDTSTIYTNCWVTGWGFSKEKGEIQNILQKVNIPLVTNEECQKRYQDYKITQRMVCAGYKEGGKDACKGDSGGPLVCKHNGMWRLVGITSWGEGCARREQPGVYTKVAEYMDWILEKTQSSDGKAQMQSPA

Chain of Plasminogen (P00747 97-580 limits assumed): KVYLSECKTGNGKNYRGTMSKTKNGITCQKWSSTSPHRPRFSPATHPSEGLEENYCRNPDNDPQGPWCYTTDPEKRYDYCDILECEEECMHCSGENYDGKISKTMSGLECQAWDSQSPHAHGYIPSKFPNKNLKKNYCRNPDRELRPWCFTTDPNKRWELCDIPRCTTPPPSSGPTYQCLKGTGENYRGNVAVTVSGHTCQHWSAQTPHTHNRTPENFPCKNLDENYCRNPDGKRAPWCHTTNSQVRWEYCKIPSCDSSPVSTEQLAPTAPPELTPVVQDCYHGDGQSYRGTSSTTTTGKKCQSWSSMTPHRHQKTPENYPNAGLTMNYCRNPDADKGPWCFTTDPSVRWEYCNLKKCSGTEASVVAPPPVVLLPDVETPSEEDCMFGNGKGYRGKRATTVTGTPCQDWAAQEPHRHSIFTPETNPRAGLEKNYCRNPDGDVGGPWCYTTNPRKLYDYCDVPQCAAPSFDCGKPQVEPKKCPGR
Chain of Plasminogen (P00747 581-810 limits assumed): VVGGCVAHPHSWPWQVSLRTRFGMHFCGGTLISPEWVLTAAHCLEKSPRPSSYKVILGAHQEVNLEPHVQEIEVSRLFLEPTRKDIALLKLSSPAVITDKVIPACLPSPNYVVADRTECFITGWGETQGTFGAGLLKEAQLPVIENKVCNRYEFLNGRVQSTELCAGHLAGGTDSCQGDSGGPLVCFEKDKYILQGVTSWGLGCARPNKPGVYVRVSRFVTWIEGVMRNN
Chain of Serine protease 1 (P07477 whole entry): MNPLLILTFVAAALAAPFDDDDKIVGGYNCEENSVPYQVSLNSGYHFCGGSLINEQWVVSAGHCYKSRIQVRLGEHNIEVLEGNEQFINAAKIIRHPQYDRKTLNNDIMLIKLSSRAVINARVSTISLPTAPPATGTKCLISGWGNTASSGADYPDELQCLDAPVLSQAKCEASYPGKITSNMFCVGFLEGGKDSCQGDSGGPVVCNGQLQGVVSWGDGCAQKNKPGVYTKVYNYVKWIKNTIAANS

SMILES | IC50 (Plasminogen) [µM] | IC50 (Prothrombin) [µM] | IC50 (Serine protease 1) [µM] | IC50 (Plasma kallikrein) [µM]
CC[C@H](C)[C@H](N)C(=O)[C@H](NC(=O)[C@@H](NC(=O)CC[C@H]1CCC[C@@H](NC(=O)[C@@H](NC(=O)[C@@H](NC(=O)OCc2ccccc2)C(=O)[C@@H](N)Cc2c[nH]c3ccccc23)C(=O)[C@@H](N)Cc2c[nH]c3ccccc23)C1=O)C(=O)[C@@H](N)Cc1c[nH]c2ccccc12)C(=O)OC | 13.5 |  |  | 
COC(=O)[C@@H](NC(=O)[C@@H](NC(=O)CC[C@H]1CCC[C@@H](NC(=O)[C@@H](NC(=O)[C@@H](NC(=O)OCc2ccccc2)C(=O)[C@@H](N)Cc2c[nH]c3ccccc23)C(=O)[C@@H](N)Cc2c[nH]c3ccccc23)C1=O)C(=O)[C@@H](N)Cc1c[nH]c2ccccc12)C(=O)[C@@H](N)Cc1ccc(O)cc1 | 2.7 | > 400 | > 400 | > 400
COC(=O)[C@@H](NC(=O)[C@@H](NC(=O)CC[C@H]1CCC[C@@H](NC(=O)[C@@H](NC(=O)[C@@H](NC(=O)OCc2ccccc2)C(=O)[C@@H](N)Cc2c[nH]c3ccccc23)C(=O)[C@@H](N)Cc2c[nH]c3ccccc23)C1=O)C(=O)[C@@H](N)Cc1c[nH]c2ccccc12)C(=O)[C@@H](N)C(C)C | 14.1 |  |  | 
COC(=O)[C@@H](NC(=O)[C@@H](NC(=O)CC[C@H]1CCC[C@@H](NC(=O)[C@@H](NC(=O)[C@@H](NC(=O)OCc2ccccc2)C(=O)[C@@H](N)Cc2c[nH]c3ccccc23)C(=O)[C@@H](N)Cc2c[nH]c3ccccc23)C1=O)C(=O)[C@@H](N)Cc1c[nH]c2ccccc12)C(=O)[C@@H](N)CC(C)C | 3.2 |  |  | 
COC(=O)[C@@H](NC(=O)[C@@H](NC(=O)CC[C@H]1CCC[C@@H](NC(=O)[C@@H](NC(=O)[C@@H](NC(=O)OCc2ccccc2)C(=O)[C@@H](N)Cc2c[nH]c3ccccc23)C(=O)[C@@H](N)Cc2c[nH]c3ccccc23)C1=O)C(=O)[C@@H](N)Cc1c[nH]c2ccccc12)C(=O)[C@H](C)N | 6.6 |  |  | 
COC(=O)[C@@H](NC(=O)[C@@H](NC(=O)CC[C@H]1CCC[C@@H](NC(=O)[C@@H](NC(=O)[C@@H](NC(=O)OCc2ccccc2)C(=O)[C@@H](N)Cc2c[nH]c3ccccc23)C(=O)[C@@H](N)Cc2c[nH]c3ccccc23)C1=O)C(=O)[C@@H](N)Cc1c[nH]c2ccccc12)C(=O)[C@@H](N)Cc1ccccc1 | 3.3 |  |  | 
COC(=O)[C@@H](NC(=O)[C@@H](NC(=O)CC[C@H]1CCC[C@@H](NC(=O)[C@@H](NC(=O)[C@@H](NC(=O)OCc2ccccc2)C(=O)[C@@H](N)Cc2c[nH]c3ccccc23)C(=O)[C@@H](N)Cc2c[nH]c3ccccc23)C1=O)C(=O)[C@@H](N)Cc1c[nH]c2ccccc12)C(=O)[C@@H](N)Cc1c[nH]c2ccccc12 (Cbz-[Gly(2S-L-tryptophyl)][Gly(2S-L-tryptophyl)][X1][Gly(2S-L-tryptophyl)][Gly(2S-L-tryptophyl)]-OMe) | 3.6 |  |  | 
